SMILES strings stand for the structures.

This is an account of results in ChEMBL document CHEMBL1781928, “Thiazolylmethyl ortho-substituted phenyl glucoside library as novel C-aryl glucoside SGLT2 inhibitors” (Eur J Med Chem, 2011).

This assay deals with T1, Sodium/glucose cotransporter 2 (Homo sapiens, UniProt P31639).
T1 sequence (P31639 whole entry): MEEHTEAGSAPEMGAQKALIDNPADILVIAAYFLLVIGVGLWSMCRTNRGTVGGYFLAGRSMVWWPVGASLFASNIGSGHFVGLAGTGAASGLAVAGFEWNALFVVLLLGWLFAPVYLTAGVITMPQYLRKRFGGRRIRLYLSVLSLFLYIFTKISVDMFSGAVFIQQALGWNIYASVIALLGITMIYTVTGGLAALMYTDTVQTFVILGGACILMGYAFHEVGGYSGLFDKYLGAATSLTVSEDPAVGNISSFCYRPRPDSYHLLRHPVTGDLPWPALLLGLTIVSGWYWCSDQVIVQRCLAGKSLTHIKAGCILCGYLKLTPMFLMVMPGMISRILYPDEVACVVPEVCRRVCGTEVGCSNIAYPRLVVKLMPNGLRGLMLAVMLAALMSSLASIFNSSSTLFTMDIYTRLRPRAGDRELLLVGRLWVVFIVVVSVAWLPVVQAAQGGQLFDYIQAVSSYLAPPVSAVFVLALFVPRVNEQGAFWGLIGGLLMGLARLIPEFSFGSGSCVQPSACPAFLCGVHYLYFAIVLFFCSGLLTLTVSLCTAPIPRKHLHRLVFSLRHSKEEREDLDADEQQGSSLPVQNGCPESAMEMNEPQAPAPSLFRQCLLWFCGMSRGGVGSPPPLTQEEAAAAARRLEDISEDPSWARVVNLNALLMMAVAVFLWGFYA
Nature of the assay: Inhibition of human SGLT2 expressed in CHO cells assessed as [14C]-alpha-methyl-D-glucopyranoside uptake after 2 hrs by liquid scintillation counter. The format is cell-based. In outline: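 hSGLT2 cDNA from adult kidney, stably transfected into CHO cells. They were pretreated 10 min at 37 °C in choline-chloride buffer (pH 7.4), then taken up 2 h at 37 °C in NaCl buffer with 1 mM unlabeled AMG plus ¹⁴C-AMG (8 uM) and inhibitor or DMSO. Two washes in buffer containing 10 mM AMG. IC₅₀ by nonlinear regression.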
Consider `OCc1cc(Cl)c(Cc2ncc(-c3cccs3)s2)cc1[C@@H]1O[C@H](CO)[C@@H](O)[C@H](O)[C@H]1O`, for which the IC50 came out at 5.88 nM.

Turning to `COc1cc(Cl)c(Cc2ncc(-c3cccs3)s2)cc1[C@@H]1O[C@H](CO)[C@@H](O)[C@H](O)[C@H]1O`, the IC50 was 1.59 nM.

As to `CN(C)CCOc1cc(Cl)c(Cc2ncc(-c3ccco3)s2)cc1[C@@H]1O[C@H](CO)[C@@H](O)[C@H](O)[C@H]1O`, the IC50 worked out at 713 nM.

In the case of `C=CCOCc1cc(Cl)c(Cc2ncc(-c3ccsc3)s2)cc1[C@@H]1O[C@H](CO)[C@@H](O)[C@H](O)[C@H]1O`, the IC50 is 10 nM.

On to `C=CCOCc1cc(Cl)c(Cc2ncc(-c3ccoc3)s2)cc1[C@@H]1O[C@H](CO)[C@@H](O)[C@H](O)[C@H]1O`, for which the IC50 is 38.7 nM.

On to `CCOc1cc(Cl)c(Cc2ncc(-c3ccsc3)s2)cc1[C@@H]1O[C@H](CO)[C@@H](O)[C@H](O)[C@H]1O`, for which the IC50 was found to be 1.18 nM.

For the molecule `COc1cc(Cl)c(Cc2ncc(-c3ccco3)s2)cc1[C@@H]1O[C@H](CO)[C@@H](O)[C@H](O)[C@H]1O`, the IC50 came out at 2.15 nM.

In the case of `CCCOc1cc(Cl)c(Cc2ncc(-c3ccco3)s2)cc1[C@@H]1O[C@H](CO)[C@@H](O)[C@H](O)[C@H]1O`, the IC50 came out at 21.6 nM.

`C=CCCOc1cc(Cl)c(Cc2ncc(-c3ccco3)s2)cc1[C@@H]1O[C@H](CO)[C@@H](O)[C@H](O)[C@H]1O`: the IC50 is 32.8 nM.

In the case of `OC[C@H]1O[C@@H](c2cc(Cc3ncc(-c4ccco4)s3)c(Cl)cc2Cl)[C@H](O)[C@@H](O)[C@@H]1O`, the IC50 amounted to 2.24 nM.

For `OC[C@H]1O[C@@H](c2cc(Cc3ncc(-c4ccc(F)cc4)s3)c(Cl)cc2F)[C@H](O)[C@@H](O)[C@@H]1O`, the IC50 was 27.4 nM.

Regarding `C=CCOCc1cc(Cl)c(Cc2ncc(-c3ccco3)s2)cc1[C@@H]1O[C@H](CO)[C@@H](O)[C@H](O)[C@H]1O`, the IC50 is 17.5 nM.

Turning to `C#CCOc1cc(Cl)c(Cc2ncc(-c3ccco3)s2)cc1[C@@H]1O[C@H](CO)[C@@H](O)[C@H](O)[C@H]1O`, the IC50 is 2.23 nM.

Turning to `C=CCOCc1cc(Cl)c(Cc2ncc(-c3cccs3)s2)cc1[C@@H]1O[C@H](CO)[C@@H](O)[C@H](O)[C@H]1O`, the 50% inhibitory concentration (IC50) was 16.2 nM.

As for `OCc1cc(Cl)c(Cc2ncc(-c3ccco3)s2)cc1[C@@H]1O[C@H](CO)[C@@H](O)[C@H](O)[C@H]1O`, the IC50 worked out at 5.81 nM.

Regarding `OCc1cc(Cl)c(Cc2ncc(-c3ccsc3)s2)cc1[C@@H]1O[C@H](CO)[C@@H](O)[C@H](O)[C@H]1O`, the IC50 was 2.23 nM.

Turning to `OCc1cc(Cl)c(Cc2ncc(-c3ccoc3)s2)cc1[C@@H]1O[C@H](CO)[C@@H](O)[C@H](O)[C@H]1O`, the concentration for half-maximal inhibition (IC50) was determined as 20.5 nM.

By IC50 is commonly meant the concentration needed to halve the response being measured.
